Measured values published in ChEMBL document CHEMBL3751704, “Diarylthiophenes as inhibitors of the pore-forming protein perforin” (Bioorg Med Chem Lett, 2016).
The source made the active and inactive calls. No cut-off for these calls is given here.

Molecular target: T1, Perforin-1 (Homo sapiens) (UniProt P14222)
T1 sequence (whole entry): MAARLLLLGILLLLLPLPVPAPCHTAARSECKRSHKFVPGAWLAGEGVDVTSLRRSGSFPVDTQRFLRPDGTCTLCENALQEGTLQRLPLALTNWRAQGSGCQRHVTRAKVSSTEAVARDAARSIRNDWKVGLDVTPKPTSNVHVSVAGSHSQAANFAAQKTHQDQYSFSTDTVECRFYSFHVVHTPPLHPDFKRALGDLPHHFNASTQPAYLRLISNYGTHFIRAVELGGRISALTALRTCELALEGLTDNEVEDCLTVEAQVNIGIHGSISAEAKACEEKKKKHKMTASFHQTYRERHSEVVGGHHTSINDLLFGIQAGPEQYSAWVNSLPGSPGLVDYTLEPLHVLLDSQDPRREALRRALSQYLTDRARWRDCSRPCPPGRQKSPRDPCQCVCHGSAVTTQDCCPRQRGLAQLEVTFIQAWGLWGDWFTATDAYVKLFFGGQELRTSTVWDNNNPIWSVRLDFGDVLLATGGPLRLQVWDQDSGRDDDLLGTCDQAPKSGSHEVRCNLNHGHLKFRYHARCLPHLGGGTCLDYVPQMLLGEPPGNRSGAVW
Test: Inhibition of perforin released from human KHYG-1 NK cells assessed as inhibition of perforin mediated lysis of human K562 cells at 20 uM by measuring 51Cr release incubated for 20 mins by gamma counting analysis relative to control
Type: cell-based
Conditions: in the assay text read “incubated for 30 mins” for “incubated for 20 mins”
In short: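 KHYG-1 human NK effector cells preincubated with inhibitor (20 μM) in medium for 30 min at room temperature. 51Cr-labelled K562 leukaemia target cells then added and incubated 4 h at 37 °C. Lysis read as 51Cr release. Percent inhibition calculated against untreated control.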

`CS(=O)(=O)Nc1ccc(-c2ccc(-c3ccc4c(c3)COC4=O)s2)cc1` was tested, and the inhibition was “inactive”.
